Tests used:
[1] = Metabolic stability in CD-1 mouse microsomes assessed as half life at 37 degC by LC-MS/MS analysis; format: ADME, Microsome
Outline: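 Mouse liver microsomes, mixed gender, at 37 °C for 40 min; propranolol control. Reports t1/2, intrinsic clearance and % intact compound remaining at 40 min.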

Aminopeptidase N = biological target: T1, Aminopeptidase N (Sus scrofa, UniProt P15145); test: Inhibition of porcine APN using fluorogenic substrate H-Leu-AMC measured for 1 hr
T1 sequence (P15145 whole entry): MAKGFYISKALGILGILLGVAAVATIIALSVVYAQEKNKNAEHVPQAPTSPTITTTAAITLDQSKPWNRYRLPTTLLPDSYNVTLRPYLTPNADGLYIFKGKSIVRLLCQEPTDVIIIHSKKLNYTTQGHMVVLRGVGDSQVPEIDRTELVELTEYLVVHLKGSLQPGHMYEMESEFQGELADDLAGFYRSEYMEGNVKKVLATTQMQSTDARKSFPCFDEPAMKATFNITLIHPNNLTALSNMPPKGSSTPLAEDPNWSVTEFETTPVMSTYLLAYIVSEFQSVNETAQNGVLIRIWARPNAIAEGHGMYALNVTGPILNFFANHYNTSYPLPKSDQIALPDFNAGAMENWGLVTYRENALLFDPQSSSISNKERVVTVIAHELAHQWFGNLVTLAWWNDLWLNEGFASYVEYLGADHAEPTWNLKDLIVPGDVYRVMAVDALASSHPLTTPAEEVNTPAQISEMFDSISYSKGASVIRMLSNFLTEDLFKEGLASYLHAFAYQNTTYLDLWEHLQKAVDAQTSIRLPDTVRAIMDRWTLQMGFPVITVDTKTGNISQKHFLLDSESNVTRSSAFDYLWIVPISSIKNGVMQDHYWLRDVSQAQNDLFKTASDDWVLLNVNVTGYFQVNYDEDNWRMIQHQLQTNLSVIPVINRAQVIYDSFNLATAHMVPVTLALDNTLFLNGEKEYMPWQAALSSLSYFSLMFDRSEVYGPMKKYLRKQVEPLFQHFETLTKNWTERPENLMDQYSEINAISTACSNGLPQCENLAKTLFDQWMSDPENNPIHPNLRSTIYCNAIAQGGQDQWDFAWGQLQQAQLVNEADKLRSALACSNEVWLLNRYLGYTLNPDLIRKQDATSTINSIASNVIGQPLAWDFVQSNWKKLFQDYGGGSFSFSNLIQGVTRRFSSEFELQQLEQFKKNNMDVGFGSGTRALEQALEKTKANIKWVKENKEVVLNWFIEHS

[2] = Plasma protein binding in CD-1 mouse plasma measured after 4 hrs by LC-MS/MS analysis; format: ADME, cell-free; conditions: read-out: PPB (converted)
Outline: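 Binding to mouse plasma proteins (mixed gender) measured; diclofenac as control.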

Insulin-degrading enzyme = biological target: T2, Insulin-degrading enzyme (Homo sapiens, UniProt P14735); test: Inhibition of recombinant human IDE using ATTO 655-Cys-Lys-Leu-Val-Phe-Phe-Ala-Glu-Asp-Trp as substrate measured after 45 mins by fluorescence assay
T2 sequence (P14735 whole entry): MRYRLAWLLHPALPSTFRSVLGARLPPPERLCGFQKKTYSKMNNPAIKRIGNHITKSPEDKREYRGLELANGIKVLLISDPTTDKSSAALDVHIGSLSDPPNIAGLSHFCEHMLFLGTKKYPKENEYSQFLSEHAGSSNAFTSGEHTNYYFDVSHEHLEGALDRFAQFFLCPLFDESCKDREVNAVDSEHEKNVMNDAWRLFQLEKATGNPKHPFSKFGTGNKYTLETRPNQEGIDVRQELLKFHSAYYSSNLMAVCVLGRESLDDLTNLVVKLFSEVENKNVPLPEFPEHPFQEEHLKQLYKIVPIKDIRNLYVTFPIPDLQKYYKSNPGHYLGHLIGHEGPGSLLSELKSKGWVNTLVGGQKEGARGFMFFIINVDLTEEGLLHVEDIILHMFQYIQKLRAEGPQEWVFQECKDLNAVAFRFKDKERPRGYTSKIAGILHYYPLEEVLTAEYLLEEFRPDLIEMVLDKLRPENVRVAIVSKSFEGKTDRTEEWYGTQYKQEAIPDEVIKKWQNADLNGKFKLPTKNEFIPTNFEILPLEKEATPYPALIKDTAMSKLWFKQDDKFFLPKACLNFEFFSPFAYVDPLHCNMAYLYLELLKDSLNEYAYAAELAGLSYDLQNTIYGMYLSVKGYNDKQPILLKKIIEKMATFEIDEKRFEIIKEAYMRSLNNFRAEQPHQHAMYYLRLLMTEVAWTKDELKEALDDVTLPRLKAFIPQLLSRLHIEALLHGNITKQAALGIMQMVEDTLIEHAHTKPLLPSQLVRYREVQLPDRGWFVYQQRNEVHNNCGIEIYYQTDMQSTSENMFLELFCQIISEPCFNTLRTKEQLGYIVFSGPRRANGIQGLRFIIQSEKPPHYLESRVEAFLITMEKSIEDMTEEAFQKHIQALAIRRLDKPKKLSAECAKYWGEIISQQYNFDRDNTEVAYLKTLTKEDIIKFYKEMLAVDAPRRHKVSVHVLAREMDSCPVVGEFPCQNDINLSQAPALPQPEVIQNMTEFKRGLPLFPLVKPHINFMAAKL

Klebsiella pneumoniae = test: Antimicrobial activity against blaVIM-1-producing multidrug-resistant Klebsiella pneumoniae K47-25 clinical isolate assessed as meropenem MIC at 32 ug/ml by broth microdilution method (reference value: […] ug/ml); format: functional; conditions: dose 32 µg/ml
Outline: (§1)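 Inoculum was 5×10^4 CFU/well. Each inhibitor was present at a fixed 32 μg/mL, and MICs were also taken without inhibitor.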

[3] = Inhibition of bacterial NDM-1 (unknown origin) expressed in Escherichia coli EXPRESS BL21(DE3) assessed as inhibition constant by measuring rate of substrate hydrolysis by UV-visible spectrophotometry; design: species or system Bacteria
Outline: (§2)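 Reporter-substrate assay with purified MBL (1–70 nM final) in 50 mM HEPES pH 7.5 at 30 °C. […] Inhibitor 0.5–1000 μM final. Ki derived from the v0/vi vs [I] slope assuming competitive inhibition, or from a Dixon plot. Ki given when inhibition >70%, otherwise % inhibition at 100 μM. Triplicate.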

[4] = n-Octanol/PBS partition coefficient, logD of the compound at pH 7.4 after 2 hrs by LC-MS/MS analysis; format: physicochemical
Outline: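 LogD from partitioning between 10 mM PBS pH 7.4 and n-octanol (1:1).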

Pseudomonas aeruginosa = test: Antimicrobial activity against blaVIM-2-producing multidrug-resistant Pseudomonas aeruginosa VA-182/00 clinical isolate assessed as meropenem MIC at 32 ug/ml by broth microdilution method (reference value: 128 ug/ml); format: functional; conditions: dose 32 µg/ml; outline: as §1
[5] = Solubility in PBS pH 7.4 after 24 hrs by LC-MS/MS analysis; format: physicochemical
Outline: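 Solubility in 10 mM PBS, pH 7.4.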

[6] = Inhibition of bacterial IMP-1 (unknown origin) expressed in Escherichia coli EXPRESS BL21(DE3) assessed as inhibition constant by measuring rate of substrate hydrolysis by UV-visible spectrophotometry; design: species or system Bacteria; outline: as §2
[7] = Inhibition of bacterial VIM-2 (unknown origin) expressed in Escherichia coli EXPRESS BL21(DE3) assessed as inhibition constant by measuring rate of substrate hydrolysis by UV-visible spectrophotometry; design: species or system Bacteria; outline: as §2

O=C(O)[C@H](CCCn1c(-c2ccc3ccccc3c2)n[nH]c1=S)N(Cc1c[nH]cn1)Cc1c[nH]cn1
half-life [1]: > 40 min | IC50 (Aminopeptidase N): 16 µM | fraction unbound at 4 h [2]: 0.048 | IC50 (Insulin-degrading enzyme): 9.1 µM | MIC (Klebsiella pneumoniae): 0.03 µg/mL | Ki [3]: 0.03 µM | logD at 2 h [4]: -0.823 | MIC (Pseudomonas aeruginosa): 8 µg/mL | solubility at 24 h [5]: ≥ 200 µM | Ki [6]: 4.7 µM | Ki [7]: 0.11 µM

O=C(O)[C@H](CCn1c(-c2ccccc2)n[nH]c1=S)N(Cc1c[nH]cn1)Cc1c[nH]cn1
half-life [1]: > 40 min | IC50 (Aminopeptidase N): 27 µM | fraction unbound at 4 h [2]: 0.45 | IC50 (Insulin-degrading enzyme): 17 µM | MIC (Klebsiella pneumoniae): 0.06 µg/mL | Ki [3]: 0.04 µM | logD at 2 h [4]: -2.2 | MIC (Pseudomonas aeruginosa): 8 µg/mL | solubility at 24 h [5]: ≥ 200 µM | Ki [6]: 6.2 µM | Ki [7]: 0.21 µM

O=C(O)[C@H](CCCn1c(-c2ccccc2)n[nH]c1=S)N(Cc1ccccn1)Cc1ccccn1
half-life [1]: > 40 min | fraction unbound at 4 h [2]: 0.313 | IC50 (Insulin-degrading enzyme): 41 µM | MIC (Klebsiella pneumoniae): 0.06 µg/mL | Ki [3]: 0.57 µM | logD at 2 h [4]: 0.243 | MIC (Pseudomonas aeruginosa): 16 µg/mL | solubility at 24 h [5]: ≥ 200 µM | Ki [7]: 0.96 µM

O=C(O)[C@H](CCCn1c(-c2ccccc2)n[nH]c1=S)N(Cc1c[nH]cn1)Cc1c[nH]cn1
half-life [1]: > 40 min | IC50 (Aminopeptidase N): 30 µM | fraction unbound at 4 h [2]: 0.324 | IC50 (Insulin-degrading enzyme): 20 µM | MIC (Klebsiella pneumoniae): 0.03 µg/mL | Ki [3]: 0.03 µM | logD at 2 h [4]: -2.12 | MIC (Pseudomonas aeruginosa): 8 µg/mL | solubility at 24 h [5]: ≥ 200 µM | Ki [7]: 0.41 µM

Cc1[nH]cnc1CN(Cc1c[nH]cn1)[C@@H](CCCn1c(-c2ccccc2)n[nH]c1=S)C(=O)O
half-life [1]: > 40 min | fraction unbound at 4 h [2]: 0.377 | IC50 (Insulin-degrading enzyme): 35 µM | MIC (Klebsiella pneumoniae): 0.06 µg/mL | Ki [3]: 0.038 µM | logD at 2 h [4]: -1.93 | MIC (Pseudomonas aeruginosa): 8 µg/mL | solubility at 24 h [5]: ≥ 200 µM | Ki [6]: 4.5 µM | Ki [7]: 0.35 µM

— ChEMBL document CHEMBL5236609, “Optimization of 1,2,4-Triazole-3-thiones toward Broad-Spectrum Metallo-β-lactamase Inhibitors Showing Potent Synergistic Activity on VIM- and NDM-1-Producing Clinical Isolates” (J Med Chem, 2022)
